Experimental data as given in ChEMBL document CHEMBL3525900, “Pharmacokinetics, distribution, and metabolism of [14C]sunitinib in rats, monkeys, and humans” (Drug Metab Dispos, 2012).

Tests used:
[1] = Drug concentration in female albino rat bone marrow assessed as radioactivity per gram of tissue at 20 mg/kg administered as single dose via gastric gavage measured after 3 hrs by autoradiographic analysis; assay type: ADME, organism-based; set-up: dose 20 mg/kg, dosed compound name [14C]Sunitinib; details: in vivo, po
Outline: (§1)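 Sprague Dawley (albino) and Lister Hooded (pigmented) rats, ca 7-8 weeks old, 179-310 g, acclimated 7 days. Single gavage dose of [14C]sunitinib L-malate (15 mg freebase/kg, 100 µCi/kg). One male and one female killed by CO2 per time point: albino at 3, 6, 24, 72, 168 h; pigmented at 24, 72, 168, 336 h. Carcasses frozen in solid CO2/hexane, 30 µm sagittal sections freeze-dried. Tissue radioactivity read by quantitative whole-body autoradiography against regression of standards, mean background subtracted.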

[2] = Drug concentration in female albino rat uveal tract assessed as radioactivity per gram of tissue at 20 mg/kg administered as single dose via gastric gavage measured after 6 hrs by autoradiographic analysis; assay type: ADME, organism-based; set-up: dose 20 mg/kg, dosed compound name [14C]Sunitinib; details: in vivo, po
Ovary = experiment: Drug concentration in female albino rat ovary assessed as radioactivity per gram of tissue at 20 mg/kg administered as single dose via gastric gavage measured after 72 hrs by autoradiographic analysis; assay type: ADME, organism-based, Female gonad; set-up: dose 20 mg/kg, dosed compound name [14C]Sunitinib; details: in vivo, po
Outline: (§2)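 Sprague Dawley albino rats, ca 7-8 weeks old, dosed once by gastric gavage with [14C]sunitinib L-malate (15 mg freebase/kg, 100 µCi/kg). One male and one female killed by CO2 at 3, 6, 24, 72 and 168 h. Carcasses frozen in solid CO2/hexane, embedded and cut into 30 µm sagittal sections, then freeze-dried. Radioactivity quantified by whole-body autoradiography against standards by regression, background subtracted.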

Lung = experiment: Drug concentration in male albino rat lung assessed as radioactivity per gram of tissue at 20 mg/kg administered as single dose via gastric gavage measured after 3 hrs by autoradiographic analysis; assay type: ADME, organism-based; set-up: dose 20 mg/kg, dosed compound name [14C]Sunitinib; details: in vivo, po
[3] = Drug concentration in male albino rat testis assessed as radioactivity per gram of tissue at 20 mg/kg administered as single dose via gastric gavage measured after 24 hrs by autoradiographic analysis; assay type: ADME, organism-based; set-up: dose 20 mg/kg, dosed compound name [14C]Sunitinib; details: in vivo, po
[4] = Drug concentration in female Lister Hooded pigmented rat lymph node assessed as radioactivity per gram of tissue at 20 mg/kg administered as single dose via gastric gavage measured after 24 hrs by autoradiographic analysis; assay type: ADME, organism-based; set-up: dose 20 mg/kg, dosed compound name [14C]Sunitinib; details: in vivo, po; outline: as §1
[5] = Drug concentration in female albino rat uterus assessed as radioactivity per gram of tissue at 20 mg/kg administered as single dose via gastric gavage measured after 72 hrs by autoradiographic analysis; assay type: ADME, organism-based; set-up: dose 20 mg/kg, dosed compound name [14C]Sunitinib; details: in vivo, po
Rattus norvegicus [6] = experiment: Cmax as total radioactivity in male Sprague-Dawley rat plasma at 15 mg/kg, po administered as single dose by LC/MS/MS analysis; assay type: ADME, organism-based; set-up: dose 15 mg/kg, dosed compound name [14C]Sunitinib, route oral; details: in vivo
Outline: (§3)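 Single dose of [14C]sunitinib L-malate as free base, 50 µCi/kg. IV dose was 5 mg/kg by tail vein in 5 females. Oral dose was 15 mg/kg by gavage in 3 females and 3 males. Total radioactivity was by scintillation counting. […] Cmax was read from raw data, t½ by log-linear regression, AUC by linear trapezoidal rule.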

[7] = Drug concentration in female albino rat uterus assessed as radioactivity per gram of tissue at 20 mg/kg administered as single dose via gastric gavage measured after 6 hrs by autoradiographic analysis; assay type: ADME, organism-based; set-up: dose 20 mg/kg, dosed compound name [14C]Sunitinib; details: in vivo, po
Spleen [8] = experiment: Drug concentration in male albino rat spleen assessed as radioactivity per gram of tissue at 20 mg/kg administered as single dose via gastric gavage measured after 24 hrs by autoradiographic analysis; assay type: ADME, organism-based; set-up: dose 20 mg/kg, dosed compound name [14C]Sunitinib; details: in vivo, po
[9] = Drug concentration in female Lister Hooded pigmented rat uveal tract assessed as radioactivity per gram of tissue at 20 mg/kg administered as single dose via gastric gavage measured after 168 hrs by autoradiographic analysis; assay type: ADME, organism-based; set-up: dose 20 mg/kg, dosed compound name [14C]Sunitinib; details: in vivo, po
Outline: (§4)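 Lister Hooded (pigmented) rats, ca 7-8 weeks old, acclimated 7 days, given [14C]sunitinib L-malate by gastric gavage at 20 mg/kg (15 mg freebase/kg, 100 µCi/kg). One male and one female killed by CO2 at 24, 72, 168 and 336 h. Carcasses frozen in solid CO2/hexane and embedded in frozen cellulose. 30 µm sagittal cryosections were freeze-dried. Tissue radioactivity measured by quantitative whole-body autoradiography against calibration standards, with background subtracted.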

[10] = Drug concentration in female albino rat lymph node assessed as radioactivity per gram of tissue at 20 mg/kg administered as single dose via gastric gavage measured after 6 hrs by autoradiographic analysis; assay type: ADME, organism-based; set-up: dose 20 mg/kg, dosed compound name [14C]Sunitinib; details: in vivo, po; outline: as §2
[11] = Drug concentration in female albino rat thyroid gland assessed as radioactivity per gram of tissue at 20 mg/kg administered as single dose via gastric gavage measured after 3 hrs by autoradiographic analysis; assay type: ADME, organism-based; set-up: dose 20 mg/kg, dosed compound name [14C]Sunitinib; details: in vivo, po
Homo sapiens = experiment: Apparent oral clearance as total radioactivity in human plasma at 50 mg, po administered as single dose measured up to 24 hrs by LC/MS/MS analysis; assay type: ADME, organism-based; set-up: dosed compound name [14C]Sunitinib; details: in vivo
[12] = Drug concentration in male Lister Hooded pigmented rat preputial gland assessed as radioactivity per gram of tissue at 20 mg/kg administered as single dose via gastric gavage measured after 168 hrs by autoradiographic analysis; assay type: ADME, organism-based; set-up: dose 20 mg/kg, dosed compound name [14C]Sunitinib; details: in vivo, po
[13] = Drug concentration in male albino rat lachrymal gland assessed as radioactivity per gram of tissue at 20 mg/kg administered as single dose via gastric gavage measured after 3 hrs by autoradiographic analysis; assay type: ADME, organism-based; set-up: dose 20 mg/kg, dosed compound name [14C]Sunitinib; details: in vivo, po
[14] = Drug concentration in female Lister Hooded pigmented rat eye assessed as radioactivity per gram of tissue at 20 mg/kg administered as single dose via gastric gavage measured after 24 hrs by autoradiographic analysis; assay type: ADME, organism-based; set-up: dose 20 mg/kg, dosed compound name [14C]Sunitinib; details: in vivo, po; outline: as §4
Cynomolgus monkey = experiment: Total drug recovery in female cynomolgus monkey at 6 mg/kg, po administered as single dose during 0 to 336 hrs by liquid scintillation counting; assay type: ADME, organism-based, Macaca fascicularis; set-up: dose 6 mg/kg, dosed compound name [14C]Sunitinib, route oral; details: in vivo
Spleen [15] = experiment: Drug concentration in male albino rat spleen assessed as radioactivity per gram of tissue at 20 mg/kg administered as single dose via gastric gavage measured after 6 hrs by autoradiographic analysis; assay type: ADME, organism-based; set-up: dose 20 mg/kg, dosed compound name [14C]Sunitinib; details: in vivo, po
Rattus norvegicus [16] = experiment: AUC (0 to infinity) as total radioactivity in male Sprague-Dawley rat plasma at 15 mg/kg, po administered as single dose by LC/MS/MS analysis; assay type: ADME, organism-based; set-up: time infinity, dose 15 mg/kg, dosed compound name [14C]Sunitinib, route oral; details: in vivo; outline: as §3
Heart = experiment: Drug concentration in male Lister Hooded pigmented rat heart assessed as radioactivity per gram of tissue at 20 mg/kg administered as single dose via gastric gavage measured after 168 hrs by autoradiographic analysis; assay type: ADME, organism-based; set-up: dose 20 mg/kg, dosed compound name [14C]Sunitinib; details: in vivo, po
[17] = Drug concentration in male albino rat thyroid gland assessed as radioactivity per gram of tissue at 20 mg/kg administered as single dose via gastric gavage measured after 3 hrs by autoradiographic analysis; assay type: ADME, organism-based; set-up: dose 20 mg/kg, dosed compound name [14C]Sunitinib; details: in vivo, po
Small intestine = experiment: Drug concentration in male albino rat small intestine assessed as radioactivity per gram of tissue at 20 mg/kg administered as single dose via gastric gavage measured after 6 hrs by autoradiographic analysis; assay type: ADME, organism-based; set-up: dose 20 mg/kg, dosed compound name [14C]Sunitinib; details: in vivo, po
[18] = Drug concentration in male albino rat pituitary gland assessed as radioactivity per gram of tissue at 20 mg/kg administered as single dose via gastric gavage measured after 72 hrs by autoradiographic analysis; assay type: ADME, organism-based; set-up: dose 20 mg/kg, dosed compound name [14C]Sunitinib; details: in vivo, po
[19] = Drug concentration in male albino rat lachrymal gland assessed as radioactivity per gram of tissue at 20 mg/kg administered as single dose via gastric gavage measured after 24 hrs by autoradiographic analysis; assay type: ADME, organism-based; set-up: dose 20 mg/kg, dosed compound name [14C]Sunitinib; details: in vivo, po
Thymus = experiment: Drug concentration in male Lister Hooded pigmented rat thymus assessed as radioactivity per gram of tissue at 20 mg/kg administered as single dose via gastric gavage measured after 24 hrs by autoradiographic analysis; assay type: ADME, organism-based; set-up: dose 20 mg/kg, dosed compound name [14C]Sunitinib; details: in vivo, po

With `CCN(CC)CCNC(=O)c1c(C)[nH]c(/[14CH]=C2\C(=O)Nc3ccc(F)cc32)c1C.O=C(O)C[C@H](O)C(=O)O` the Radiolabel recovery [1] was 10.64 ugequiv, the Radiolabel recovery [2] was 4.94 ugequiv and the Radiolabel recovery (Ovary) was 0.09 ugequiv. It also gave a Radiolabel recovery (Lung) of 20.7 ugequiv, a Radiolabel recovery [3] of 2.8 ugequiv and a Radiolabel recovery [4] of 1.14 ugequiv. For the same compound, the Radiolabel recovery [5] was 0.12 ugequiv, the Cmax (Rattus norvegicus [6]) was 5220 ngequiv/ml and the Radiolabel recovery [7] was 6.63 ugequiv. For the same compound, the Radiolabel recovery (Spleen [8]) was 1.23 ugequiv, the Radiolabel recovery [9] was 276.19 ugequiv and the Radiolabel recovery [10] was 14.48 ugequiv. The Radiolabel recovery [11] was 18.64 ugequiv, the CL/F (Homo sapiens) was 23.5 L/h and the Radiolabel recovery [12] was 0.06 ugequiv. For the same compound, the Radiolabel recovery [13] was 8.82 ugequiv, the Radiolabel recovery [14] was 31.8 ugequiv and the Radiolabel recovery (Cynomolgus monkey) was 90.7%. For the same compound, the Radiolabel recovery (Spleen [15]) was 16.24 ugequiv, the AUC (Rattus norvegicus [16]) was 82039 ng.Eq.hr/ml and the Radiolabel recovery (Heart) was 0.06 ugequiv. The Radiolabel recovery [17] was 18.4 ugequiv, the Radiolabel recovery (Small intestine) was 5.54 ugequiv and the Radiolabel recovery [18] was 2.7 ugequiv. For the same compound, the Radiolabel recovery [19] was 4.7 ugequiv and the Radiolabel recovery (Thymus) was 0.67 ugequiv.
